Laboratory results taken from ChEMBL document CHEMBL1122092, “Synthesis of some potential antihypertensive phthalazinyl- and quinoxalinylguanidines” (J Med Chem, 1982).

How the values were obtained:
Rattus norvegicus [1] = assay: Percent change of mean arterial blood pressure in conscious DOCA Hypertensive rat at 2 hour, after administration of dose 10 mL (mg/kg po); assay type: functional
In short: (§1)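 Male DOCA (metacorticoid) hypertensive rats, conscious, with an aortic catheter implanted under halothane anaesthesia at least 48 h beforehand. Fasted 18 h, then dosed orally; saline vehicle 10 mL. Blood pressure recorded via pressure transducer with minimal restraint; a tachograph triggered by the pulse gave heart rate. Percent change from pre-dose control read at 1, 2, 3, 5 and 22 h.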

Rattus norvegicus [2] = assay: Percent change of mean arterial blood pressure in conscious DOCA Hypertensive rat at 22 hour, after administration of dose 10 mL (mg/kg po); assay type: functional; in short: as §1
Rattus norvegicus [3] = assay: Percent change of mean arterial blood pressure in conscious DOCA Hypertensive rat at 3 hour, after administration of dose 10 mL (mg/kg po); assay type: functional; in short: as §1
Rattus norvegicus [4] = assay: Percent change of mean arterial blood pressure in conscious DOCA Hypertensive rat at 5 hour, after administration of dose 10 mL (mg/kg po); assay type: functional; in short: as §1
Rattus norvegicus [5] = assay: Percent change of heart rate in conscious DOCA Hypertensive rat at 1 hour after administration of dose of 10 mL (mg/kg po); assay type: functional; in short: as §1
Rattus norvegicus [6] = assay: Percent change of heart rate in conscious DOCA Hypertensive rat at 22 hour after administration of dose of 10 mL (mg/kg po); assay type: functional; in short: as §1
Rattus norvegicus [7] = assay: Percent change of heart rate in conscious DOCA Hypertensive rat at 3 hour after administration of dose of 10 mL (mg/kg po); assay type: functional; in short: as §1
Rattus norvegicus [8] = assay: Percent change of heart rate in conscious DOCA Hypertensive rat at 5 hour after administration of dose of 10 mL (mg/kg po); assay type: functional; in short: as §1
Rattus norvegicus [9] = assay: Percent change of mean arterial blood pressure in conscious DOCA Hypertensive rat at 1 hour, after administration of dose 10 mL (mg/kg po); assay type: functional; in short: as §1
Rattus norvegicus [10] = assay: Percent change of heart rate in conscious DOCA Hypertensive rat at 2 hour after administration of dose of 10 mL (mg/kg po); assay type: functional; in short: as §1
[11] = biological target: Adrenergic receptor alpha; assay: In vitro postsynaptic antagonist activity against Alpha adrenergic receptor in rat anococcygeus muscle; assay type: functional, tissue-based
In short: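 Rat anococcygeus muscle; cumulative noradrenaline concentration-response curves obtained as control and again with increasing concentrations of test agent present; postsynaptic α-antagonism expressed as pA2. Mean of three experiments ± SEM.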

[12] = biological target: Adrenergic receptor alpha; assay: In vitro presynaptic antagonist activity against Alpha adrenergic receptor in rat vas deferens; assay type: functional, tissue-based
In short: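 Rat vas deferens under 0.1 Hz stimulation; cumulative clonidine concentration-response curves run with increasing concentrations of test agent to gauge presynaptic α-antagonism; pA2 reported. Mean of three experiments ± SEM.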

Rattus norvegicus [13] = assay: In vivo threshold intravenous dose required to cause reversal of clonidine on blood pressure in pithed rat; assay type: functional
In short: (§2)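 Pithed rats given clonidine 30 μg/kg iv, which acts presynaptically (hypogastric nerve response) and postsynaptically (pressor response). Test agents were then injected iv to find the threshold dose reversing each clonidine action. Five rats per drug.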

Rattus norvegicus [14] = assay: In vivo threshold intravenous dose required to cause reversal of clonidine on hypogastric nerves in pithed rat; assay type: functional, Hypogastric nerve; in short: as §2

SMILES	Change (Rattus norvegicus [1]) [%]	Change (Rattus norvegicus [2]) [%]	Change (Rattus norvegicus [3]) [%]	Change (Rattus norvegicus [4]) [%]	Change (Rattus norvegicus [5]) [%]	Change (Rattus norvegicus [6]) [%]	Change (Rattus norvegicus [7]) [%]	Change (Rattus norvegicus [8]) [%]	Change (Rattus norvegicus [9]) [%]	Change (Rattus norvegicus [10]) [%]	pA2 [11]	pA2 [12]	Dose (Rattus norvegicus [13]) [mg/kg]	Dose (Rattus norvegicus [14]) [mg/kg]
Nc1nnc2c3ccccc3cnn12	-19	-3	-20	-23	8	7	6	2	-14	7	–	–	–	–
CCCC/N=C(\N)Nc1nncc2ccccc12	-10	8	-12	-9	14	11	21	18	-10	19	5.2	6.6	1	1
CNc1nnc2c3ccccc3cnn12	-13	4	-12	-5	-23	-10	-25	-25	-12	-25	–	–	–	–
CCCC/N=C(/N)Nc1nc2ccccc2nc1C	-5	20	0	5	3	2	-5	-4	-3	-2	< 5.5	6.3	>1	>1
N=C(N)Nc1nncc2ccccc12	-20	4	-24	-20	2	3	7	1	-22	-14	4.9	5.7	1	3
c1ccc2c(NC3=NCCN3)nncc2c1	–	–	–	–	–	–	–	–	–	–	4.8	6	0.3	3
NNc1nncc2ccccc12 [HYDRALAZINE]	-45	-15	-44	-39	-5	8	2	11	-47	-1	–	–	–	–
Cc1ccc(N(CC2=NCCN2)c2cccc(O)c2)cc1 [PHENTOLAMINE]	-34	6	-33	-22	21	7	18	11	-41	22	–	–	0.03	0.03
